Experimental data taken from publication PMC3536955 (Osteoporosis International, 2012).

Experiments:
Assay type in all cases: in vivo, postmenopausal Japanese women
[1] = system: osteocalcin; test: Bone formation marker serum osteocalcin; settings: 4 to 15 days; 56.5 μg single s.c.; n = 10
Outline: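 Women aged 60–79 y were randomised double-blind to placebo or one s.c. injection at 0800 h, given after baseline blood. Serum was sampled 15–720 min post-dose, then each morning on days 2, 4, 6, 8, 11, 13 and 15. Osteocalcin was measured by BGP-IRMA (inter-assay CV 4.7–7.6 %), in a single batch per participant. Values were summarised as baseline median and follow-up distribution.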

[2] = system: urinary cross-linked C-telopeptide of type I collagen (CTX); test: Bone resorption marker urinary CTX; settings: n = 10
Outline: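 Urine was collected at baseline (0800 h), at 120, 240, 360 and 720 min after a single s.c. injection, and on mornings of days 2, 4, 6, 8, 11, 13 and 15. Subjects were postmenopausal women aged 60–79 y in a randomised, double-blind, placebo-controlled design. CTX was measured by ELISA (inter-assay CV 2.4–9.0 %), with each participant's samples in one batch. Median and distribution were summarised.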

[3] = system: intact PTH; test: Serum intact PTH; settings: n = 10
Outline: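 Intact PTH in serum was measured by electrochemiluminescence immunoassay. Postmenopausal women aged 60–79 y were randomised double-blind to placebo or a single s.c. dose, given at 0800 h straight after baseline sampling. Blood was drawn at 15, 30, 45, 60, 90, 120, 180, 240, 360 and 720 min, then mornings of days 2, 4, 6, 8, 11, 13 and 15. Baseline median and follow-up distribution were reported.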

[4] = system: 1,25-Dihydroxy vitamin D (1,25(OH)2D); test: Serum 1,25; settings: n = 10
Outline: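 Serum 1,25(OH)2D was measured by radio receptor assay (inter-assay CV 11.3–13.2 %), with each participant's samples in a single batch. Women aged 60–79 y received one s.c. injection or placebo at 0800 h after baseline blood, in a double-blind randomised design. Sampling ran from 15–720 min and on mornings of days 2, 4, 6, 8, 11, 13 and 15. Median baseline and follow-up distribution were tabulated.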

[5] = system: P1NP; test: Bone formation marker serum P1NP; settings: n = 10
Outline: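 Randomised, double-blind, placebo-controlled trial in women aged 60–79 y. A single s.c. dose was given at 0800 h after baseline sampling. Serum was drawn 15–720 min post-dose and on mornings of days 2, 4, 6, 8, 11, 13 and 15. P1NP was measured by radioimmunoassay (inter-assay CV 2.7–5.0 %), with each subject's samples in one batch. Median baseline and follow-up distribution were reported.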

[6] = 4 to 15 days, 28.2 μg single s.c.
[7] = 4 to 15 days, 56.5 μg single s.c.

CC[C@H](C)[C@H](NC(=O)[C@H](CCC(=O)O)NC(=O)[C@H](CO)NC(=O)[C@@H](NC(=O)[C@@H](N)CO)C(C)C)C(=O)N[C@@H](CCC(N)=O)C(=O)N[C@@H](CC(C)C)C(=O)N[C@@H](CCSC)C(=O)N[C@@H](Cc1cnc[nH]1)C(=O)N[C@@H](CC(N)=O)C(=O)N[C@@H](CC(C)C)C(=O)NCC(=O)N[C@@H](CCCCN)C(=O)N[C@@H](Cc1cnc[nH]1)C(=O)N[C@@H](CC(C)C)C(=O)N[C@@H](CC(N)=O)C(=O)N[C@@H](CO)C(=O)N[C@@H](CCSC)C(=O)N[C@@H](CCC(=O)O)C(=O)N[C@@H](CCCN=C(N)N)C(=O)N[C@H](C(=O)N[C@@H](CCC(=O)O)C(=O)N[C@@H](Cc1c[nH]c2ccccc12)C(=O)N[C@@H](CC(C)C)C(=O)N[C@@H](CCCN=C(N)N)C(=O)N[C@@H](CCCCN)C(=O)N[C@@H](CCCCN)C(=O)N[C@@H](CC(C)C)C(=O)N[C@@H](CCC(N)=O)C(=O)N[C@@H](CC(=O)O)C(=O)N[C@H](C(=O)N[C@@H](Cc1cnc[nH]1)C(=O)N[C@@H](CC(N)=O)C(=O)N[C@@H](Cc1ccccc1)C(=O)O)C(C)C)C(C)C [teriparatide]
Serum osteocalcin, Max [1]: 17.9 ng/mL | Serum osteocalcin, Median [1]: 7.9 ng/mL | Serum osteocalcin, Min [1]: 4.3 ng/mL | Urinary CTX, Max ([2]; 2 to 24 h, 28.2 μg single s.c.): 958.0 µg/mmol | Urinary CTX, Median ([2]; 2 to 24 h, 28.2 μg single s.c.): 402.5 µg/mmol | Urinary CTX, Min ([2]; 2 to 24 h, 28.2 μg single s.c.): 192.0 µg/mmol | Urinary CTX, Max ([2]; 2 to 24 h, 56.5 μg single s.c.): 1190.0 µg/mmol | Urinary CTX, Median ([2]; 2 to 24 h, 56.5 μg single s.c.): 508.5 µg/mmol | Urinary CTX, Min ([2]; 2 to 24 h, 56.5 μg single s.c.): 238.0 µg/mmol | Urinary CTX, Max [2, 6]: 655.0 µg/mmol | Urinary CTX, Median [2, 6]: 351.0 µg/mmol | Urinary CTX, Min [2, 6]: 106.0 µg/mmol | Urinary CTX, Max [2, 7]: 972.0 µg/mmol | Urinary CTX, Median [2, 7]: 351.0 µg/mmol | Urinary CTX, Min [2, 7]: 142.0 µg/mmol | Intact-PTH, Max ([3]; 2 to 24 h, 28.2 μg single s.c.): 66.0 pg/mL | Intact-PTH, Median ([3]; 2 to 24 h, 28.2 μg single s.c.): 34.5 pg/mL | Intact-PTH, Min ([3]; 2 to 24 h, 28.2 μg single s.c.): 17.0 pg/mL | Intact-PTH, Max ([3]; 2 to 24 h, 56.5 μg single s.c.): 65.0 pg/mL | Intact-PTH, Median ([3]; 2 to 24 h, 56.5 μg single s.c.): 35.0 pg/mL | Intact-PTH, Min ([3]; 2 to 24 h, 56.5 μg single s.c.): 18.0 pg/mL | Intact-PTH, Max [3, 6]: 64.0 pg/mL | Intact-PTH, Median [3, 6]: 45.5 pg/mL | Intact-PTH, Min [3, 6]: 25.0 pg/mL | Intact-PTH, Max [3, 7]: 109.0 pg/mL | Intact-PTH, Median [3, 7]: 49.0 pg/mL | Intact-PTH, Min [3, 7]: 26.0 pg/mL | 1,25(OH)2D, Max ([4]; 2 to 24 h, 28.2 μg single s.c.): 118.0 pg/mL | 1,25(OH)2D, Median ([4]; 2 to 24 h, 28.2 μg single s.c.): 67.5 pg/mL | 1,25(OH)2D, Min ([4]; 2 to 24 h, 28.2 μg single s.c.): 37.0 pg/mL | 1,25(OH)2D, Max ([4]; 2 to 24 h, 56.5 μg single s.c.): 136.0 pg/mL | 1,25(OH)2D, Median ([4]; 2 to 24 h, 56.5 μg single s.c.): 70.5 pg/mL | 1,25(OH)2D, Min ([4]; 2 to 24 h, 56.5 μg single s.c.): 33.0 pg/mL | 1,25(OH)2D, Max [4, 6]: 99.0 pg/mL | 1,25(OH)2D, Median [4, 6]: 56.0 pg/mL | 1,25(OH)2D, Min [4, 6]: 21.0 pg/mL | 1,25(OH)2D, Max [4, 7]: 94.0 pg/mL | 1,25(OH)2D, Median [4, 7]: 54.0 pg/mL | 1,25(OH)2D, Min [4, 7]: 18.0 pg/mL | Serum P1NP, Max ([5]; 2 to 24 h, 28.2 μg single s.c.): 77.4 ng/mL | Serum P1NP, Median ([5]; 2 to 24 h, 28.2 μg single s.c.): 47.4 ng/mL | Serum P1NP, Min ([5]; 2 to 24 h, 28.2 μg single s.c.): 28.0 ng/mL | Serum P1NP, Max ([5]; 2 to 24 h, 56.5 μg single s.c.): 101.0 ng/mL | Serum P1NP, Median ([5]; 2 to 24 h, 56.5 μg single s.c.): 49.1 ng/mL | Serum P1NP, Min ([5]; 2 to 24 h, 56.5 μg single s.c.): 13.0 ng/mL | Serum P1NP, Max [5, 6]: 80.2 ng/mL | Serum P1NP, Median [5, 6]: 53.5 ng/mL | Serum P1NP, Min [5, 6]: 30.7 ng/mL | Serum P1NP, Max [5, 7]: 118.0 ng/mL | Serum P1NP, Median [5, 7]: 56.9 ng/mL | Serum P1NP, Min [5, 7]: 18.3 ng/mL
